{"data": "Measured values pooled from the literature", "RPS6KA5": "Ribosomal protein S6 kinase alpha-5 (RPS6KA5, Homo sapiens, UniProt O75582)", "RPS6KA5 N-terminal kinase domain": "Ribosomal protein S6 kinase alpha-5, N-terminal kinase domain (RPS6KA5, Homo sapiens, UniProt O75582)", "RPS6KA5 C-terminal kinase domain": "Ribosomal protein S6 kinase alpha-5, C-terminal kinase domain (RPS6KA5, Homo sapiens, UniProt O75582)", "note": "Compare with care: the assays were run in different laboratories."}
{"SMILES": "Cn1cc(-c2cccc(N3CCc4c(sc5c4CC(C)(C)C5)C3=O)c2CO)cc(Nc2ccncn2)c1=O", "target": "RPS6KA5", "observed": "enzyme activity", "mode": "inhibitor", "tested at": "1 µM", "measurement": "inhibition", "result": "2%"}
{"SMILES": "C#Cc1n[nH]c2c(-c3cn([C@@H](C)c4ccccc4)c(=O)[nH]c3=O)cc(F)cc12", "target": "RPS6KA5", "observed": "enzyme activity", "mode": "inhibitor", "tested at": "0.1 µM", "measurement": "inhibition", "result": "-1.9%"}
{"SMILES": "O=c1[nH]c2ccccc2n1C1CCN(Cc2ccc(-c3[nH]c4cc5ncnc5cc4nc3-c3ccccc3)cc2)CC1", "target": "RPS6KA5", "observed": "cell-free assay", "tested at": "0.5 µM", "measurement": "remaining signal", "result": "103%"}
{"SMILES": "C#Cc1n[nH]c2c(-c3cn([C@@H](C)c4ccccn4)c(=O)[nH]c3=O)cc(F)cc12", "target": "RPS6KA5", "observed": "enzyme activity", "mode": "inhibitor", "tested at": "0.1 µM", "measurement": "inhibition", "result": "2%"}
{"SMILES": "Cn1cc(-c2cc(F)cc(N3CCn4c(cc5c4CCCC5)C3=O)c2CO)cc(Nc2ccc(N3CCN(C4COC4)CC3)cn2)c1=O", "target": "RPS6KA5", "observed": "enzyme activity", "mode": "inhibitor", "tested at": "0.1 µM", "measurement": "inhibition", "result": "13%"}
{"SMILES": "CC(C)(C)c1cc(C=C(C#N)C#N)cc(Br)c1O", "target": "RPS6KA5", "observed": "enzyme activity", "mode": "inhibitor", "tested at": "0.5 µM", "measurement": "remaining activity", "result": "108%"}
{"SMILES": "Cn1cncc1[C@@](O)(COc1ccc(C#N)cc1-c1ccc(OC(F)(F)F)cc1)c1ccc(C#N)cc1", "target": "RPS6KA5 N-terminal kinase domain", "observed": "cell-free assay", "technique": "competition with immobilised ligand", "tested at": "1 µM", "measurement": "remaining binding", "result": "88%"}
{"SMILES": "Cc1nn(C)cc1-c1nc2c(N3CCN(Cc4ccc(Cl)cc4)CC3)c(Cl)cnc2[nH]1", "target": "RPS6KA5 C-terminal kinase domain", "observed": "binding", "technique": "competition with immobilised ligand", "tested at": "1 µM", "measurement": "remaining binding", "result": "100%"}
{"SMILES": "N#CC1(c2ccccn2)CCN(Cc2cc(C(=O)O)c(=O)n3ccccc23)CC1", "target": "RPS6KA5 C-terminal kinase domain", "observed": "cell-free assay", "technique": "competition with immobilised ligand", "tested at": "1 µM", "measurement": "remaining binding", "result": "83%"}
{"SMILES": "Nc1ncc(-c2nc(N3CCOCC3)nc(N3CCOCC3)n2)c(C(F)F)n1", "target": "RPS6KA5 N-terminal kinase domain", "observed": "binding", "technique": "competition with immobilised ligand", "tested at": "10 µM", "measurement": "remaining binding", "result": "88%"}
